In ChEMBL document CHEMBL4665798, “Novel Human Urate Transporter 1 Inhibitors as Hypouricemic Drug Candidates with Favorable Druggability” (J Med Chem, 2020):
pIC50: −log10 of the molar value.

Assays:
Mus musculus = assay: Hypouricemic activity in Kunming mouse model of xanthine/potassium oxonate-induced acute hyperuricemia assessed as decrease in serum uric acid level at 2 mg/kg administered 3 hrs prior to xanthine/potassium oxonate and measured after 6 hrs relative to control; format: functional; parameters: scale not given: the % may be the effect or the level left; conditions: time 9 hrs
Summary of the method: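 Male Kunming mice, hyperuricemia induced by intragastric xanthine plus subcutaneous potassium oxonate (0.2 mL each). […] Groups: normal vehicle, untreated model, active control, test. Serum uric acid measured. Decrease ratio = (model SUA − compound SUA)/(model SUA − vehicle SUA).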

[1] = target: T1, Solute carrier family 22 member 12 (Homo sapiens, UniProt Q96S37); assay: Inhibition of human URAT1 expressed in HEK293T cells assessed as reduction in [14C]uric acid uptake preincubated for 15 mins followed by [14C]uric acid addition by liquid scintillation counting method; format: cell-based
T1 sequence (Q96S37 whole entry): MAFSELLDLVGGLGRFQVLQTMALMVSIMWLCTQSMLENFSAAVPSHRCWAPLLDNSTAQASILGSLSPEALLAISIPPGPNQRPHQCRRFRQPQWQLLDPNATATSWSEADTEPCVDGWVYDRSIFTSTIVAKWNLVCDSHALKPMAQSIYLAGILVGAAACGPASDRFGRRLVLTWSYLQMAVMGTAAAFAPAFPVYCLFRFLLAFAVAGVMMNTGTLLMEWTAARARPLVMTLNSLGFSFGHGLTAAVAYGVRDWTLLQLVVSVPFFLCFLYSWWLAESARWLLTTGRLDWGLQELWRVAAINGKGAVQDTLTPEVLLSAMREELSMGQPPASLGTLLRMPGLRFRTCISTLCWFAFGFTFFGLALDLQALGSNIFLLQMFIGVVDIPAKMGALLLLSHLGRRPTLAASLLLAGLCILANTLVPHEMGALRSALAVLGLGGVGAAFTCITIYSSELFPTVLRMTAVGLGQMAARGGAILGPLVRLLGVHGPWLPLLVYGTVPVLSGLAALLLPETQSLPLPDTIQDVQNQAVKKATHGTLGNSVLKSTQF

Rattus norvegicus = species on record: Rattus norvegicus; assay: Hypouricemic activity in rat model of xanthine/potassium oxonate-induced acute hyperuricemia assessed as decrease in serum uric acid level relative to control; format: functional; parameters: scale not given: the % may be the effect or the level left
[2] = Acute toxicity in Kunming mouse assessed as induction of abnormal behaviors by measuring clonic convulsion at 500 mg/kg, ig; format: organism-based; conditions: in vivo, po
[3] = Sub-acute toxicity in Kunming mouse assessed as congestion in hepatic central vein at 50 mg/kg, po administered as single dose every other day for 14 days by H and E staining based assay; format: organism-based; conditions: in vivo, 336 h, time 14 day
[4] = Sub-acute toxicity in female Kunming mouse assessed as increase in body weight at 50 mg/kg, po administered once every second day for 14 days; format: organism-based; conditions: in vivo, 336 h, time 14 day
[5] = Sub-acute toxicity in Kunming mouse assessed as death at 50 mg/kg, po administered once every second day for 14 days; format: organism-based; conditions: in vivo, 336 h, time 14 day
[6] = Acute toxicity in Kunming mouse assessed as induction of abnormal behaviors by measuring lethargy at 500 mg/kg, ig; format: organism-based; conditions: in vivo, po
[7] = Acute toxicity in Kunming mouse assessed as death at 500 mg/kg, ig measured for 1 week; format: organism-based; conditions: in vivo, po, 168 h, time 1 weeks
[8] = Sub-acute toxicity in Kunming mouse assessed as hepatocellular condensation of liver at 50 mg/kg, po administered as single dose every other day for 14 days by H and E staining based assay; format: organism-based; conditions: in vivo, 336 h, time 14 day
[9] = AUC (0 to t) in Sprague-Dawley rat at 20 mg/kg, po by LC-MS analysis; format: ADME, organism-based; parameters: dose 20 mg/kg; conditions: in vivo
[10] = AUC (0 to infinity) in Sprague-Dawley rat at 20 mg/kg, po by LC-MS analysis; format: ADME, organism-based; parameters: route oral, time infinity, dose 20 mg/kg; conditions: in vivo
[11] = MRT (0 to infinity) in Sprague-Dawley rat at 20 mg/kg, po by LC-MS analysis; format: ADME, organism-based; conditions: in vivo
[12] = Sub-acute toxicity in Kunming mouse assessed as ballooning degeneration of liver at 50 mg/kg, po administered as single dose every other day for 14 days by H and E staining based assay; format: organism-based; conditions: in vivo, 336 h, time 14 day
[13] = Sub-acute toxicity in Kunming mouse assessed as clonic convulsion at 50 mg/kg, po administered once every second day for 14 days; format: organism-based; conditions: in vivo, 336 h, time 14 day
[14] = Acute toxicity in male Kunming mouse assessed as change in body weight at 500 mg/kg, ig measured for 1 week; format: organism-based; conditions: in vivo, po, 168 h, time 1 weeks
[15] = Clearance in Sprague-Dawley rat at 1 mg/kg, iv by LC-MS analysis; format: ADME, organism-based; conditions: in vivo
[16] = Half-life in Sprague-Dawley rat at 20 mg/kg, po by LC-MS analysis; format: ADME, organism-based; conditions: in vivo
[17] = Sub-acute toxicity in Kunming mouse assessed as hydropic degeneration of hepatocytes at 50 mg/kg, po administered as single dose every other day for 14 days by H and E staining based assay; format: organism-based; conditions: in vivo, 336 h, time 14 day
[18] = Tmax in Sprague-Dawley rat at 20 mg/kg, po by LC-MS analysis; format: ADME, organism-based; conditions: in vivo
[19] = AUC (0 to infinity) in Sprague-Dawley rat at 1 mg/kg, iv by LC-MS analysis; format: ADME, organism-based; parameters: time infinity, route intravenous, dose 1 mg/kg; conditions: in vivo
[20] = Sub-acute toxicity in Kunming mouse assessed as lethargy at 50 mg/kg, po administered once every second day for 14 days; format: organism-based; conditions: in vivo, 336 h, time 14 day
[21] = Acute toxicity in Kunming mouse assessed as induction of abnormal behaviors by measuring anorexia at 500 mg/kg, ig; format: organism-based; conditions: in vivo, po
[22] = Acute toxicity in female Kunming mouse assessed as change in body weight at 500 mg/kg, ig measured for 1 week; format: organism-based; conditions: in vivo, po, 168 h, time 1 weeks
[23] = Half-life in Sprague-Dawley rat at 1 mg/kg, iv by LC-MS analysis; format: ADME, organism-based; conditions: in vivo
[24] = Sub-acute toxicity in male Kunming mouse assessed as increase in body weight at 50 mg/kg, po administered once every second day for 14 days; format: organism-based; conditions: in vivo, 336 h, time 14 day
[25] = Cmax in Sprague-Dawley rat at 20 mg/kg, po by LC-MS analysis; format: ADME, organism-based; parameters: route oral, dose 20 mg/kg; conditions: in vivo
[26] = Sub-acute toxicity in Kunming mouse assessed as anorexia at 50 mg/kg, po administered once every second day for 14 days; format: organism-based; conditions: in vivo, 336 h, time 14 day
[27] = Oral bioavailability in Sprague-Dawley rat at 20 mg/kg by LC-MS analysis; format: ADME, organism-based; conditions: in vivo
[28] = Sub-acute toxicity in Kunming mouse assessed as appearance of ruffled fur at 50 mg/kg, po administered once every second day for 14 days; format: organism-based; conditions: in vivo, 336 h, time 14 day
[29] = AUC (0 to t) in Sprague-Dawley rat at 1 mg/kg, iv by LC-MS analysis; format: ADME, organism-based; parameters: dose 1 mg/kg; conditions: in vivo
[30] = MRT (0 to infinity) in Sprague-Dawley rat at 1 mg/kg, iv by LC-MS analysis; format: ADME, organism-based; conditions: in vivo

## CC(Sc1nc2cccnc2n1-c1ccc(C2CC2)c2ccccc12)C(=O)O (configuration not stated)
Mus musculus
  Activity: 42.06%
[1]
  pIC50: < 4.52

## CC(C)S(=O)(=O)NC(=O)CSc1nnc(Br)n1-c1ccc(C2CC2)c2ccccc12
Mus musculus
  Activity: 11.99%

## O=C(CSc1nnc(Br)n1-c1ccc(C2CC2)c2ccccc12)NS(=O)(=O)C1CC1
Mus musculus
  Activity: 17.54%

## CC(C)(C)c1ccc(S(=O)(=O)NC(=O)CSc2nnc(Br)n2-c2ccc(C3CC3)c3ccccc23)cc1
Mus musculus
  Activity: 15.1%

## CC(Sc1nc2cnccc2n1-c1ccc(C2CC2)c2ccccc12)C(=O)O (racemic)
Rattus norvegicus
  Activity: 81.42%
[2]
  Activity: Non-Toxic
[3]
  Activity: Non-Toxic
[4]
  Activity: Non-Toxic
[5]
  Activity: Non-Toxic
[6]
  Activity: Non-Toxic
Mus musculus
  Activity: 89.62%
[1]
  pIC50: 5.21
[7]
  Activity: Non-Toxic
[8]
  Activity: Non-Toxic
[9]
  AUC(0-t): 58200 ng·h/mL
[10]
  AUC(0-inf): 65100 ng·h/mL
[11]
  MRT inf: 4.6 h
[12]
  Activity: Non-Toxic
[13]
  Activity: Non-Toxic
[14]
  Activity: Non-Toxic
[15]
  clearance: 5.3 mL/min/kg
[16]
  half-life: 3.1 h
[17]
  Activity: Non-Toxic
[18]
  Tmax: 0.5 h
[19]
  AUC(0-inf): 3320 ng·h/mL
[20]
  Activity: Non-Toxic
[21]
  Activity: Non-Toxic
[22]
  Activity: Non-Toxic
[23]
  half-life: 2.3 h
[24]
  Activity: Non-Toxic
[25]
  Cmax: 21600 ng/mL
[26]
  Activity: Non-Toxic
[27]
  bioavailability: 93.6%
[28]
  Activity: Non-Toxic
[29]
  AUC(0-t): 3110 ng·h/mL
[30]
  MRT inf: 2.86 h
